ChEMBL document CHEMBL3232844, “Synthesis and structure activity relationships of schweinfurthin indoles” (2014)

Assays:
Format in all cases: functional
SF-268 = experiment: Cytotoxicity against human SF268 cells
Summary of the method: (§1)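 Tested in a 60-cell-line human tumor panel screen; the read-out is growth inhibition, reported as GI50 for each cell line.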

MCF7 = experiment: Cytotoxicity against human MCF7 cells; summary of the method: as §1
786-0 = experiment: Cytotoxicity against human 786-0 cells; summary of the method: as §1
SNB-19 = experiment: Cytotoxicity against human SNB19 cells; summary of the method: as §1
[1] = Cytotoxicity against human OVCAR8 cells; summary of the method: as §1
T47D = experiment: Cytotoxicity against human T47D cells
Summary of the method: (§2)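 Cell line run as part of the 60-cell-line screening panel; growth inhibition was reported as a GI50 for each line.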

NCI-H460 = experiment: Cytotoxicity against human NCI-H460 cells; summary of the method: as §1
COLO 205 = experiment: Cytotoxicity against human COLO205 cells; summary of the method: as §1
HCT-116 = experiment: Cytotoxicity against human HCT116 cells; summary of the method: as §1
SK-MEL-5 = experiment: Cytotoxicity against human SK-MEL-5 cells; summary of the method: as §1
[2] = Cytotoxicity against human NCI-ADR-RES cells; summary of the method: as §1
MDA-MB-231 = experiment: Cytotoxicity against human MDA-MB-231 cells; summary of the method: as §1
SK-OV-3 = experiment: Cytotoxicity against human SKOV3 cells; summary of the method: as §1
LOX IMVI = experiment: Cytotoxicity against human LOXIMVI cells; summary of the method: as §1
K562 = experiment: Cytotoxicity against human K562 cells; summary of the method: as §1
MOLT-4 = experiment: Cytotoxicity against human MOLT4 cells; summary of the method: as §1
HCC 2998 = experiment: Cytotoxicity against human HCC2998 cells; summary of the method: as §1
A549 = experiment: Cytotoxicity against human A549 cells; summary of the method: as §1
[3] = Cytotoxicity against human UACC62 cells; summary of the method: as §2
[4] = Cytotoxicity against human OVCAR5 cells; summary of the method: as §1
SF-539 = experiment: Cytotoxicity against human SF539 cells; summary of the method: as §1
CCRF-CEM = experiment: Cytotoxicity against human CCRF-CEM cells
SK-MEL-2 = experiment: Cytotoxicity against human SK-MEL-2 cells; summary of the method: as §1
IGROV-1 = experiment: Cytotoxicity against human IGROV1 cells; summary of the method: as §1
CAKI-1 = experiment: Cytotoxicity against human Caki1 cells; summary of the method: as §1
SNB-75 = experiment: Cytotoxicity against human SNB75 cells; summary of the method: as §2
M14 = experiment: Cytotoxicity against human M14 cells; summary of the method: as §1
NCI-H322M = experiment: Cytotoxicity against human NCI-H322M cells; summary of the method: as §1
HL-60(TB) = experiment: Cytotoxicity against human HL-60(TB) cells
Summary of the method: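 Tested within the NCI 60-cell-line screen, with GI50 as the read-out. Values are the average of two independent experiments. The lowest concentration tested was 10 nM.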

A498 = experiment: Cytotoxicity against human A498 cells; summary of the method: as §1
NCI-H23 = experiment: Cytotoxicity against human NCI-H23 cells; summary of the method: as §1
HOP-62 = experiment: Cytotoxicity against human HOP62 cells; summary of the method: as §1
MDA-MB-435 = experiment: Cytotoxicity against human MDA-MB-435 cells; summary of the method: as §1
ACHN = experiment: Cytotoxicity against human ACHN cells; summary of the method: as §1
MDA-MB-468 = experiment: Cytotoxicity against human MDA-MB-468 cells; summary of the method: as §1
NCI-H226 = experiment: Cytotoxicity against human NCI-H226 cells; summary of the method: as §1
[5] = Cytotoxicity against human HCT15 cells; summary of the method: as §1
PC-3 = experiment: Cytotoxicity against human PC3 cells; summary of the method: as §1
KM12 = experiment: Cytotoxicity against human KM12 cells; summary of the method: as §1
[6] = Cytotoxicity against human OVCAR4 cells; summary of the method: as §1
[7] = Cytotoxicity against human UO31 cells; summary of the method: as §2
DU-145 = experiment: Cytotoxicity against human DU145 cells; summary of the method: as §1
BT-549 = experiment: Cytotoxicity against human BT549 cells; summary of the method: as §1
[8] = read-out: pLC50 (the source's name) (converted)

## COc1cc(/C=C/c2cc(O)c3c(c2)C[C@@H]2C(C)(C)[C@H](O)CC[C@@]2(C)O3)cc2[nH]cc(CC=C(C)C)c12
SF-268
  GI50: 851 nM
SF-268; [8]
  CC50: 69.2 µM
SF-268; read-out: pTGI (converted)
  TGI: 38.9 µM
MCF7
  GI50: 537 nM
  LC50: 55 µM
MCF7; read-out: pTGI (converted)
  TGI: 12.3 µM
786-0
  GI50: 10 nM
  LC50 (concentration killing 50% of cells): 21.4 µM
786-0; read-out: pTGI (converted)
  TGI: 2450 nM
SNB-19
  GI50: 575 nM
SNB-19; [8]
  CC50: 64.6 µM
SNB-19; read-out: pTGI (converted)
  TGI: 35.5 µM
[1]; OVCAR-8
  GI50: 11.5 µM
[1]; OVCAR-8, read-out: pLC50 (the source's name) (converted)
  CC50: 79.4 µM
[1]; OVCAR-8, read-out: pTGI (converted)
  TGI: 47.9 µM
T47D
  GI50: 8.13 µM
T47D; [8]
  CC50: > 100 µM
T47D; read-out: pTGI (converted)
  TGI: 39.8 µM
NCI-H460
  GI50: 209 nM
NCI-H460; [8]
  CC50: 66.1 µM
NCI-H460; read-out: pTGI (converted)
  TGI: 26.9 µM
COLO 205
  GI50: 4.17 µM
COLO 205; [8]
  CC50: 21.4 µM
COLO 205; read-out: pTGI (converted)
  TGI: 9.33 µM
HCT-116
  GI50: 339 nM
HCT-116; [8]
  CC50: 64.6 µM
HCT-116; read-out: pTGI (converted)
  TGI: 36.3 µM
SK-MEL-5
  GI50: 1230 nM
SK-MEL-5; [8]
  CC50: 7.08 µM
SK-MEL-5; read-out: pTGI (converted)
  TGI: 2140 nM
[2]
  GI50: 7.59 µM
[2]; [8]
  CC50: 85.1 µM
[2]; read-out: pTGI (converted)
  TGI: 46.8 µM
MDA-MB-231
  GI50: 891 nM
  LC50: 45.7 µM
MDA-MB-231; read-out: pTGI (converted)
  TGI: 9.77 µM
SK-OV-3
  GI50: 4.68 µM
  LC50: 77.6 µM
SK-OV-3; read-out: pTGI (converted)
  TGI: 39.8 µM
LOX IMVI
  GI50: 282 nM
LOX IMVI; [8]
  CC50: 30.9 µM
LOX IMVI; read-out: pTGI (converted)
  TGI: 6.61 µM
K562
  GI50: 138 nM
K562; [8]
  CC50: > 100 µM
K562; read-out: pTGI (converted)
  TGI: 9.77 µM
MOLT-4
  GI50: 105 nM
MOLT-4; [8]
  CC50: > 100 µM
MOLT-4; read-out: pTGI (converted)
  TGI: 2570 nM
HCC 2998
  GI50: 6.03 µM
HCC 2998; [8]
  CC50: 67.6 µM
HCC 2998; read-out: pTGI (converted)
  TGI: 37.2 µM
A549
  GI50: 2400 nM
A549; [8]
  CC50: 67.6 µM
A549; read-out: pTGI (converted)
  TGI: 38.9 µM
[3]; UACC-62
  GI50: 100 nM
[3]; UACC-62, read-out: pLC50 (the source's name) (converted)
  CC50: 33.9 µM
[3]; UACC-62, read-out: pTGI (converted)
  TGI: 955 nM
[4]; OVCAR-5
  GI50: 5.37 µM
[4]; OVCAR-5, read-out: pLC50 (the source's name) (converted)
  CC50: 60.3 µM
[4]; OVCAR-5, read-out: pTGI (converted)
  TGI: 30.2 µM
SF-539
  GI50: 10 nM
SF-539; [8]
  CC50: 24.5 µM
SF-539; read-out: pTGI (converted)
  TGI: 4.47 µM
CCRF-CEM
  GI50: 87.1 nM
CCRF-CEM; [8]
  CC50: > 100 µM
CCRF-CEM; read-out: pTGI (converted)
  TGI: 14.8 µM
SK-MEL-2
  GI50: 105 nM
SK-MEL-2; [8]
  CC50: 50.1 µM
SK-MEL-2; read-out: pTGI (converted)
  TGI: 5.25 µM
IGROV-1
  GI50: 5.01 µM
IGROV-1; [8]
  CC50: 89.1 µM
IGROV-1; read-out: pTGI (converted)
  TGI: 45.7 µM
CAKI-1
  GI50: 245 nM
  LC50: 79.4 µM
CAKI-1; read-out: pTGI (converted)
  TGI: 17 µM
SNB-75
  GI50: 10 nM
SNB-75; [8]
  CC50: 64.6 µM
SNB-75; read-out: pTGI (converted)
  TGI: 10.5 µM
M14
  GI50: 537 nM
M14; [8]
  CC50: 64.6 µM
M14; read-out: pTGI (converted)
  TGI: 32.4 µM
NCI-H322M
  GI50: 18.2 µM
NCI-H322M; [8]
  CC50: 77.6 µM
NCI-H322M; read-out: pTGI (converted)
  TGI: 49 µM
HL-60(TB)
  GI50: 64.6 nM
HL-60(TB); [8]
  CC50: 79.4 µM
HL-60(TB); read-out: pTGI (converted)
  TGI: 18.2 µM
A498
  GI50: 66.1 nM
A498; [8]
  CC50: 44.7 µM
A498; read-out: pTGI (converted)
  TGI: 2690 nM
NCI-H23
  GI50: 1550 nM
NCI-H23; [8]
  CC50: 66.1 µM
NCI-H23; read-out: pTGI (converted)
  TGI: 26.9 µM
HOP-62
  GI50: 50.1 nM
HOP-62; [8]
  CC50: 40.7 µM
HOP-62; read-out: pTGI (converted)
  TGI: 1700 nM
MDA-MB-435
  GI50: 437 nM
MDA-MB-435; [8]
  CC50: 95.5 µM
MDA-MB-435; read-out: pTGI (converted)
  TGI: 38 µM
ACHN
  GI50: 3.63 µM
  LC50 (concentration killing 50% of cells): 61.7 µM
ACHN; read-out: pTGI (converted)
  TGI: 38 µM
MDA-MB-468
  GI50: 182 nM
  LC50: 67.6 µM
MDA-MB-468; read-out: pTGI (converted)
  TGI: 4.79 µM
NCI-H226
  GI50: 8.32 µM
NCI-H226; [8]
  CC50: 72.4 µM
NCI-H226; read-out: pTGI (converted)
  TGI: 33.1 µM
[5]; HCT-15
  GI50: 209 nM
[5]; HCT-15, read-out: pLC50 (the source's name) (converted)
  CC50: 36.3 µM
[5]; HCT-15, read-out: pTGI (converted)
  TGI: 4.9 µM
PC-3
  GI50: 1320 nM
  LC50: > 100 µM
PC-3; read-out: pTGI (converted)
  TGI: 43.7 µM
KM12
  GI50: 2950 nM
KM12; [8]
  CC50: 33.1 µM
KM12; read-out: pTGI (converted)
  TGI: 10.2 µM
[6]; OVCAR-4
  GI50: 10.7 µM
[6]; OVCAR-4, read-out: pLC50 (the source's name) (converted)
  CC50: 77.6 µM
[6]; OVCAR-4, read-out: pTGI (converted)
  TGI: 47.9 µM
[7]; UO-31
  GI50: 129 nM
  LC50: 69.2 µM
[7]; UO-31, read-out: pTGI (converted)
  TGI: 21.4 µM
DU-145
  GI50: 5.25 µM
  LC50 (50% lethal concentration): 64.6 µM
DU-145; read-out: pTGI (converted)
  TGI: 39.8 µM
BT-549
  GI50: 479 nM
BT-549; [8]
  CC50: 67.6 µM
BT-549; read-out: pTGI (converted)
  TGI: 41.7 µM
